Compound activity (PubChem)
The list is not random: actives were taken first. Their share in the collection is about 7.6%.
Jurkat tox 60K – cytotoxic compounds reducing Jurkat cell viability; Jurkat E6.1 viability, ATP luminescence, 48 h; inhibition, % at 4 µM; 56,000 compounds, 1.2% hits;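 active = inhibition above the mean inhibition of all tested compounds plus 3 SD, cut at about 28% in these data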
HEK293 NFkB inh – inhibitors of the PMA/ionomycin-induced NF-kB reporter in HEK293 cells; 62,000 compounds, 0.21% hits; HEK-293 NF-kB luciferase reporter, luminescence; inhibition, % at 3 µM;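 active = inhibition above the mean of all tested compounds plus 3 SD, cut at about 40% in these data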;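 also: 0% = stimulated DMSO wells and 100% = 10 µM reference inhibitor 5653914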
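Timing: 1 h pretreatment, 16 h stimulation, 37 °C; system: HEK-293 cells with stable firefly luciferase reporter driven by four HIV NF-kB elements; doses: 3 µM once, 0.30% DMSO; measured by: luciferase luminescence; control set: DMSO and 10 µM reference inhibitor; repeats: single test; reagent: PMA plus ionomycin mix as NF-kB-activating stimulus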
D1 allo mod – allosterically modulates the human D1 dopamine receptor | HEK293 D1, CRE-luciferase, dopamine EC30 potentiation; actives deviate in either direction | B-score at 10 µM | 58,000 compounds, 5.9% hits | AID 641;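 active = luminescence count or its row- and column-corrected plate score outside the 99.7% band of the plate's sample wells, on either side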
M1 ag – activates the M1 muscarinic receptor | AID 626 | B-score at 10 µM | 64,000 compounds, 3% hits | CHO-M1 cells, Fluo-4 calcium fluorescence, agonist mode; stronger effect = higher value;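 active = fluorescence rise, raw or as B-score row- and column-corrected plate score, outside the 99.7% band of its plate's samples, either direction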
M1 antagonist – M1 muscarinic receptor (rat) antagonism. P08482. CHO-M1 cells, Fluo-4 calcium, ACh EC80 antagonist mode; stronger effect = lower value. B-score at 10 µM. 64,000 compounds, 3.4% hits. AID 628;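 active = calcium fluorescence response, raw or row-and-column corrected B-score, differing from the plate sample mean either way at a set confidence level, mostly lower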
hDAT+cocaine – changed human dopamine transporter uptake under cocaine IC80; AID 449768; 110,000 compounds, 1.3% hits; B-score at 10 µM; LLC-PK1 hDAT cells, [14C]-dopamine uptake with cocaine IC80; actives deviate in either direction;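 active = Z score or B-score, a plate-position-corrected score, falls beyond the plate's 99.7% confidence bounds, in either direction; inactive = both scores lie inside the 99.7% bounds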;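 also: scored against the spread of the other compound wells on the same plate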
Target sequence (Q01959 whole entry, looked up): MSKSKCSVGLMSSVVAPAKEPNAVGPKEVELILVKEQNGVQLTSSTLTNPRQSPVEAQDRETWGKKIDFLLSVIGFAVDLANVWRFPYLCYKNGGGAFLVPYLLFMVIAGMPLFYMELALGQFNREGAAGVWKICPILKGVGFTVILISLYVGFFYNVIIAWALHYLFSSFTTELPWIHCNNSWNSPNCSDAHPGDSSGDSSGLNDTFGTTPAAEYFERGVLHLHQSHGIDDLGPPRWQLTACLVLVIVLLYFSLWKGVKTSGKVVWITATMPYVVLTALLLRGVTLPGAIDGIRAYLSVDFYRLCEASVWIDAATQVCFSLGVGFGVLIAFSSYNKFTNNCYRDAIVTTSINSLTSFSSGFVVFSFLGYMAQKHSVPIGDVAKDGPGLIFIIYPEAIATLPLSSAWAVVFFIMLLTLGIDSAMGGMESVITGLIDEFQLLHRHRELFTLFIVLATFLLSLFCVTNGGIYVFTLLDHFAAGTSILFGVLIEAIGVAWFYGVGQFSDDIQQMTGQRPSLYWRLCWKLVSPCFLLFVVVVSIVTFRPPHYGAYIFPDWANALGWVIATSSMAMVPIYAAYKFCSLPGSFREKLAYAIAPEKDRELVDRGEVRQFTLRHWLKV
D1 mod confirm – confirmation of human D1 dopamine receptor allosteric modulators; luminescence at 10 µM; 2,200 compounds, 88% hits; HEK293 D1 CRE-luciferase, dopamine EC30 potentiation; stronger effect = higher value; shares compounds with D1 allo mod;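 active = luminescence in either of two replicates above the same-plate mean plus 3 SD of the low-dose dopamine control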
D1 no dopamine – activates D1 CRE-luciferase signal without dopamine present | shares compounds with D1 allo mod | HEK293 D1 CRE-luciferase, luminescence, no dopamine; stronger effect = higher value | luminescence at 10 µM | 1,900 compounds, 0.8% hits; in the data active = luminescence above about 3900
Isoprot counter – counter-screen for D1 modulators: isoproterenol response in HEK293 cells. shares compounds with D1 allo mod. HEK293 D1 CRE-luciferase, isoproterenol EC30 counter-screen. calls only at 10 µM. 2,200 compounds, 63% hits. AID 647;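 active = luminescence in either replicate above plate mean of wells with a partly effective reference agonist dose plus 3 SD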;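 also: isoproterenol raises cAMP through native beta-adrenoceptor Gs so signal bypasses D1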
* = called active by the depositor; i = inactive; . = not tested or not shown; + = active, no number.

SMILES	Jurkat tox 60K	HEK293 NFkB inh	D1 allo mod	M1 ag	M1 antagonist	hDAT+cocaine	D1 mod confirm	D1 no dopamine	Isoprot counter
Cc1ccc(-c2c(C)sc(=NC(=O)c3ccco3)n2C)cc1	.	.	.	.	.	-0.13	.	.	.
COc1ccc(OC)c(C(=O)COC(=O)c2ccc(C)o2)c1	.	15	.	0.36	1.4	0.81	.	.	.
Cc1cc(C(=O)N2CCc3ccccc32)n(-c2ccccc2)n1	9	16	5.8*	1.2	1.2	0.48	10356*	1556	+
CN=C1SC(CC(=O)Nc2sc(C)c(C)c2C(=O)OC)C(=O)N1C (stereo not drawn)	-3	10	3.4*	-1.2	-0.015	-0.13	8820*	1856	+
CCOC(=O)C(CC)Sc1nc2c(c(=O)[nH]c(=O)n2C)n1C/C=C(/C)Cl (stereo not drawn)	5	17	8.6*	1.4	0.021	0.55	16300*	1792	+
O=C(COCc1nc2ccccc2c(=O)[nH]1)NCC1CCCCC1	.	.	.	.	.	0.37	.	.	.
CCN1C(=O)c2ccc(-c3nc4ccccc4c(=O)o3)cc2C1=O	-10	-10	-0.98	-0.39	-0.00093	.	.	.	.
COc1ccc(NC(=O)c2sc(SC)nc2N)cc1	-2	-36	15*	3.5	0.21	0.8	19600*	1536	+
COc1cc(C(=O)Nc2ccc(S(=O)(=O)N3CCc4ccccc43)cc2)cc(OC)c1OC	.	.	.	.	.	1.4	.	.	.
Cn1c(=O)n(C)c2cc(C(=O)c3ccccc3)ccc21	.	.	.	-0.32	0.19	0.6	.	.	.
O=C(Nc1nc2c(s1)C(=O)CCC2)c1ccccc1	7	-50	-4	0.026	0.69	-0.44	.	.	.
C=CCn1c(SCC2=C(C(=O)OCC)C(C)NC(=O)N2)nnc1C1CCCCC1 (stereo not drawn)	-5	19	-0.96	0.49	-1.1	1.1	.	.	.
CC(C)CCn1c(N2CCN(c3cccc(Cl)c3)CC2)nc2c1c(=O)[nH]c(=O)n2C	8	30	15*	.	.	0.059	18092*	1700	+
COC(=O)Cn1nc(-c2ccccc2)c2ccccc21	4	10	2.5*	-0.76	0.016	-0.33	5172	1632	i
COc1cccc(N2C(=O)C3ON(c4ccccc4)C(c4cccs4)C3C2=O)c1 (stereo not drawn)	6	17	15*	0.11	-0.4	2	6168*	1676	i
CC(=O)N1CC=C2C(C#N)=C(N)C(C#N)(C#N)C(CCc3ccccc3)C2C1 (stereo not drawn)	-1	20	0.59	1.6	-1	0.79	.	.	.
O=C(c1ccccc1)c1coc2ccc(O)c(CN3CCOCC3)c12	-4	24	7.6*	-0.45	0.71	1.8	13536*	1636	+
CCOC(=O)c1ccc2c(c1)nc(SCc1cn3ccsc3n1)n2CC	-2	9	13*	0.4	0.98	1	23916*	1828	+
COc1ccc(CN2C(=O)c3cccnc3C2Nc2ccc(OC)c(Cl)c2)cc1 (stereo not drawn)	1	10	7.6*	-0.45	2	2.2	13912*	.	+
CCCCN(CCCNC(=O)C1CCN(S(=O)(=O)N2CCOCC2)CC1)Cc1ccccc1	-5	0	-0.66	-0.64	0.84	0.73	.	.	.
CCOc1ccc(CCNS(=O)(=O)c2cnc[nH]2)cc1OCC	8	15	25*	0.51	0.22	-0.58	24048*	.	+
COCCCNC(=O)C1C2C=CC3(CN(Cc4ccc(C)cc4)C(=O)C13)O2 (stereo not drawn)	.	12	-1.4	0.47	0.81	-0.96	.	.	.
O=C(Nc1ccc(Cl)cc1)c1cccnc1N1CCCCC1	.	.	.	.	.	-0.84	.	.	.
Cn1c(=O)[nH]c(=O)c2c1nc(Sc1ncccn1)n2CCCc1ccccc1	.	5	9.6*	-1.1	-0.065	-0.077	18924*	1792	+
O=C(c1cccs1)N(Cc1ccccn1)Cc1ccco1	8	4	10*	0	-0.25	-0.25	13228*	1456	+
SMILES	Jurkat tox 60K	HEK293 NFkB inh	D1 allo mod	M1 ag	M1 antagonist	hDAT+cocaine	D1 mod confirm	D1 no dopamine	Isoprot counter
COc1ccc(CCNC(=O)c2cnc3n(c2=O)CCS3)cc1OC	1	15	4.7*	-0.15	-1.1	1	9460*	1716	+
CCCCN1C2=NCCCN2c2ccccc21	.	.	.	.	.	-0.11	.	.	.
CCCS(=O)(=O)c1c(S(=O)(=O)CCC)c2cc(CC)ccn2c1C(=O)OC	15	-4	6.5*	-0.41	0.18	0.87	13540*	1436	+
CCCCNc1nc(N(C)c2ccccc2)nc(-n2ccnc2)n1	-5	1	4.6*	1.1	-1	0.73	17552*	1484	+
C/C(Cl)=C/Cn1c(=O)c2c(nc(Br)n2Cc2ccccc2)n(C)c1=O	5	9	4.8*	1.1	0.53	-0.11	11400*	1484	+
O=C(Nc1ccc(N2CCN(C(=O)c3ccco3)CC2)cc1)C(c1ccccc1)c1ccccc1	.	.	.	.	.	0.42	.	.	.
CCN1CCCC1CNC(=O)c1ccc(N2CCCC2=O)cc1 (stereo not drawn)	1	4	-0.33	-0.82	0.79	-0.46	.	.	.
C/C(CCc1oc2ccccc2c1-c1ccc(C)o1)=N/O	-8	10	7.2*	0.35	0.093	0.17	9460*	1544	i
CC1CCN(c2nnc(N)s2)CC1	-6	0	2.8*	-0.013	-0.067	-0.47	4832	944	i
Cc1ccc(S(=O)(=O)N2CC(=NO)C2)cc1	6	8	0.056	0.00028	0.2	-0.061	.	.	.
O=C(O)c1ccc(N2CCCCC2)cc1	-13	3	-0.066	-0.38	-2.4	0.23	.	.	.
CCCc1cc(=O)[nH]c(SCC(N)=O)n1	0	12	-0.81	1	-0.51	-0.67	.	.	.
CCCCCn1c(SCCOCC)nc2c1c(=O)[nH]c(=O)n2C	8	10	9.6*	-0.43	0.017	-0.062	20192*	1580	+
CCn1c(=O)c2ccccc2n2c(SCC(=O)NCc3cccs3)nnc12	-4	6	4.7*	0.95	0.43	0.3	7672	1452	i
COc1ccc(S(=O)(=O)N2CCN(c3ccccn3)CC2)cc1OC	-3	21	5.3*	-0.17	0.1	0.52	6880*	.	i
COC(=O)CSc1n[nH]c(-c2cccnc2)n1	.	.	.	.	.	0.049	.	.	.
CCOC(=O)c1cnc(-n2nc(C)cc2C)nc1NC(C)c1ccccc1 (stereo not drawn)	0	20	8.3*	-0.85	-1.2	-0.23	9080*	1572	+
CC(C)OCCCN1C=C2C(=O)C(C)(OC(=O)CCc3ccccc3)C(=O)C=C2C=C1c1ccc(C#N)cc1 (stereo not drawn)	.	.	.	.	.	0.49	.	.	.
Cc1ccc(CNC(=O)CCc2nc3ccccc3c(=O)[nH]2)cc1	-3	5	-0.0087	-0.17	0.78	0.28	.	.	.
Cc1ccc(-n2nc3c(c2NC(=O)c2c(-c4ccccc4Cl)noc2C)CSC3)cc1	4	0	4.6*	1.5	-0.08	3*	4636	1496	i
